Bioassay records: PubChem, Broad Institute
Most compounds without a hit are left out; they make up all but 1.3% or so of the library.
RAD54 branch – inhibitors of human RAD54 branch migration. RAD54 Holliday junction branch migration, FAM/BHQ fluorescence. inhibition, % at 10.4 µM. Q92698. 0.14% of 360,000 active;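 active = mean normalized replicate activity at least 40 and at least half of replicates scoring 40 or more; inconclusive = only one of the two criteria met; inactive = mean below 40 and under half of replicates reaching 40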;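 also: inhibitors cause a drop in the FAM fluorescence signal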
RAD52 anneal inh – inhibitors of human RAD52 DNA annealing; recombinant RAD52 DNA annealing, FRET fluorescence; P43351; 0.46% of 360,000 active; AID 651710; inhibition, % at 18.7 µM;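 active = every replicate showing at least 50% inhibition; inconclusive = mean inhibition at least 50% but not in every replicate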
Target sequence (P43351 whole entry, looked up): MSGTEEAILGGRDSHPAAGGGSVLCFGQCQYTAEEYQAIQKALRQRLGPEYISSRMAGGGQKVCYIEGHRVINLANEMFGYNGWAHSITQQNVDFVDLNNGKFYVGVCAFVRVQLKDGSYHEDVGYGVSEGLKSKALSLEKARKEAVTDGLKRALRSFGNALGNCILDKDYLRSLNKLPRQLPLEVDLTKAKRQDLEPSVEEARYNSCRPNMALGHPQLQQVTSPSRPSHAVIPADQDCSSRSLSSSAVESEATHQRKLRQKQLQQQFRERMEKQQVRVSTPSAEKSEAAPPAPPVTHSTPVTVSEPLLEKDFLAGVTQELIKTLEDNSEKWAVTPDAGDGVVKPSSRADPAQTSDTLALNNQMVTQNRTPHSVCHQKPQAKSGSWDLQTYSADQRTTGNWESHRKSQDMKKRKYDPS
Xi reactivation – reactivates the inactive X chromosome in mouse fibroblasts. XiGFP mouse fibroblasts, % GFP-positive cells imaging, 3 d; cells co-treated with 5-aza-dC sensitizer; scaled so ellipticine positive control = 100%. activation, % at 7.58 µM. 0.055% of 360,000 active. AID 743238;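 active = mean normalized replicate activation at least 10% and every replicate at or above 10%; inconclusive = only one of the two criteria met; inactive = mean below 10% and not all replicates reach 10%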
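System: 68-5-11 XiGFP fibroblast line; Timing: 3 days compound exposure; Compound dosing: one concentration, pinned; Benchmarks: positive control ellipticine, 6 µM final; Buffer or medium: DMEM containing 5-aza-dC.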
S100A4 MyoIIA – inhibitors of human S100A4 binding to myosin IIA peptide; P26447; S100A4/TAMRA-MyoIIA peptide fluorescence polarization; inhibition, % at 10.7 µM; 0.14% of 360,000 active;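 active = mean inhibition of at least 70% across replicates, with every replicate also reaching that level; inconclusive = mean inhibition reaches 70% but some replicates fall short; inactive = mean inhibition below 70%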
Target sequence (P26447 whole entry, looked up): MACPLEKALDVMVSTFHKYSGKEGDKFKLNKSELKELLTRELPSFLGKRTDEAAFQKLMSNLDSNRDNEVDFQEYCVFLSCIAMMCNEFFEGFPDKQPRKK
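assay system = human S100A4 monomer with TAMRA-labelled myosin IIA peptide | also added = labelled myosin peptide probe, 5 nM | incubation = 5 min between mix addition and reading | control set = DMSO and TFP controls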
CASP6 VEID inh – blocks human caspase-6 cleavage activity. P55212. purified caspase-6, Z-VEID-R110 cleavage fluorescence. inhibition, % at 12.5 µM. 0.53% of 350,000 active. AID 686996;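 active = mean inhibition across replicates at least about 35%, with every replicate also reaching that limit, limit read from the data; inconclusive = only one of the two criteria met; inactive = neither criterion met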
MLL AF4-AF9 inh – MLL-AF4/AF9 protein interaction inhibition | AID 651704 | inhibition, % at 10 µM | AlphaScreen, biotin-AF4 peptide binding to FLAG-AF9 | 0.47% of 350,000 active | P42568;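 active = every replicate reaching a set inhibition limit, whatever the replicate mean, cut at about 25% in these data; inconclusive = mean inhibition reaches that limit but some replicates miss it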
Numbers stand for hits; n = inactive; u = inconclusive; x = no result given; ! = not active in a repeat.

SMILES	RAD54 branch	RAD52 anneal inh	Xi reactivation	S100A4 MyoIIA	CASP6 VEID inh	MLL AF4-AF9 inh
O=C(O)CCCN1C(=O)/C(=C/C=C/c2ccco2)SC1=S	x	n	n	n	82	n
O=C1C=C(O)c2c(O)cc(O)c(O)c2C1=O	n	n	x	n	71	n
C[C@@H]1CCCCO[C@@H](CN(C)S(C)(=O)=O)[C@H](C)CN([C@@H](C)CO)C(=O)c2cc(N(C)C)ccc2O1	n	n	n	n	n	n
O=C(NCC[C@H]1CC[C@H](NS(=O)(=O)c2ccccc2)[C@@H](CO)O1)c1cc(Cl)cc(Cl)c1	n	n	n	76	n	n
C[C@@H]1CN([C@@H](C)CO)C(=O)c2cc(-c3ccc(F)cc3)cnc2O[C@@H]1CN(C)Cc1cncnc1	n	n	n	n	n	n
CCC(=O)N1CC2(CCN(Cc3ccccc3Cl)CC2)c2c([nH]c3cc(OC)ccc23)[C@H]1CO	x	n	n	n	n	n
O=C(c1ccc2c(c1)OCO2)N1CCCC1	n	x	x	x	x	x
CCCCN1C(=O)/C(=C/C=C2\Oc3ccccc3N2CC)SC1=S	n	n	n	n	n	n
O=C(C1CC1)N1CC(=O)N2[C@H](CO)[C@H](c3ccc(-c4ccccc4F)cc3)[C@H]2C1	x	n	n	n	n	n
O=C(O)CN1C(=O)/C(=C\c2cc(Br)ccc2OCc2ccc(F)cc2)SC1=S	n	n	n	n	39	n
C[C@H](CO)N1C[C@H](C)[C@@H](CN(C)S(C)(=O)=O)Oc2ccc(NC(=O)Cc3ccccc3)cc2CC1=O	n	n	n	n	n	n
CCN(CC)CCOc1ccc(/C(=C(\Cl)c2ccccc2)c2ccccc2)cc1	n	n	n	n	n	31.6
C[C@H]1CN([C@@H](C)CO)C(=O)c2cc(-c3ccncc3)cnc2O[C@H]1CN(C)C(=O)Nc1ccc2c(c1)OCO2	n	n	n	n	n	n
O=C(CCN1C(=O)/C(=C\C=C\c2ccccc2)SC1=S)Nc1ccccc1C(=O)O	n	n	n	n	45	n
CC(=O)Nc1ccc(S(=O)(=O)NC2=C(N3CCN(Cc4ccccc4)CC3)C(=O)c3ccccc3C2=O)cc1	n	n	n	n	n	40.6
CCC(=O)N1CC2(CN(Cc3ccccc3Cl)C2)c2c([nH]c3cc(OC)ccc23)[C@@H]1CO	x	n	n	n	n	29
COc1ccc(S(=O)(=O)/N=C2/NC(=O)/C(=C/c3ccco3)S2)cc1	x	n	n	n	62	n
CN(C)C(=O)c1cccc(-c2ccc3c(c2)[C@H]2[C@H](CCN2C(=O)C2CC2)[C@@H](CO)N3)c1	n	n	n	78	n	n
C#CCOCCOCCOCCNc1nc(N2CCN(C(=O)CCCCCCCCCCNC(=O)[C@H](CCCCN)n3cc(CCO)nn3)CC2)nc(N2CCN(C(=O)CCCCCCCCCCNC(=O)[C@H](CCCCN)n3cc(CCO)nn3)CC2)n1	50	x	x	x	x	x
C[C@H]1CN([C@@H](C)CO)C(=O)Cc2cc(NC(=O)c3ccncc3)ccc2O[C@H]1CN(C)Cc1ccc(Cl)c(Cl)c1	n	n	n	n	n	n
O=C(C[C@H]1CC[C@H]2[C@@H](COC[C@@H](O)CN2C(=O)c2ccccc2)O1)NCc1cccc(F)c1	n	n	n	n	n	n
COc1cc2c(cc1N)-c1ccc(N)cc1C2=O	n	n	n	n	n	35
O=C(C1CCCC1)N1C[C@@H]2N[C@H](C1)C2c1ccc(/C=C/c2ccccc2)cc1 (stereo not given in full)	x	58.0	n	n	n	n
Cc1cc(C)cc(NC(=O)Cc2ccc(S(=O)(=O)N3CCCC3)s2)c1	n	n	n	n	51	n
CN(c1ccccc1)c1ccc(/C=C(\CCC(=O)O)c2nc3ccccc3s2)cc1[N+](=O)[O-]	x	n	n	n	38	n
SMILES	RAD54 branch	RAD52 anneal inh	Xi reactivation	S100A4 MyoIIA	CASP6 VEID inh	MLL AF4-AF9 inh
Cc1ccc(NC2=C/C(=N/S(=O)(=O)c3cccs3)c3ccccc3C2=O)cc1C	n	n	n	n	n	n
O=C(c1ccc(F)cc1)N1CCCCN2[C@H](C1)[C@@H](c1ccc(/C=C/c3ccccc3)cc1)[C@@H]2CO	n	n	n	n	n	n
CCCN1C(=O)/C(=C2/C=Cc3ccccc3N2CC)SC1=S	n	n	n	n	n	26
CCOc1ccccc1OCCC(=O)NNC(=O)Cn1nc(C)cc1C	n	n	n	n	46	n
COc1ccc(NC(=O)Nc2ccc3c(c2)CC(=O)N([C@H](C)CO)C[C@H](C)[C@@H](CN(C)Cc2ccc(-c4ccccc4)cc2)O3)cc1	n	n	n	n	n	n
O/N=C1\CCC\C1=C/c1ccco1	n	x	x	x	x	x
CCOc1cc(/C=N/NC(=O)c2ccc(-c3csc(Nc4ccc(C)cc4)n3)cc2)ccc1OCC(=O)O	x	n	n	n	50	n
CCCCN(CC)c1nc(-c2ccncc2)nc2ccccc12	n	x	x	x	x	x
NNC(=O)CNC(=O)Nc1n[nH]c(=S)s1	x	n	n	n	61.3	n
Cc1cccc(-c2ccc([C@@H]3[C@@H](CO)N4CCCCN(Cc5cncnc5)C[C@H]34)cc2)c1	n	n	n	n	n	n
COc1cc(/C=C2\SC(=Nc3ccc(Cl)c(C(=O)O)c3)NC2=O)c(Br)c(Br)c1O	n	n	n	n	35	n
Cc1noc(C)c1NC(=O)N[C@H]1CC[C@@H](CCNC(=O)C2CCOCC2)O[C@H]1CO	n	n	n	n	n	n
CCN(CC)c1ccc(NC(=S)NC(=O)C2CCC2)cc1	n	n	n	n	n	26
C[C@@H]1CCCCO[C@H](CN(C)C(=O)Nc2ccc(F)cc2)[C@@H](C)CN([C@H](C)CO)C(=O)c2cc(NC(=O)Nc3ccc(F)cc3)ccc2O1	n	n	n	n	n	n
NS(=O)(=O)c1ccc(N=Nc2c(O)c(C(=O)O)cc3ccccc23)cc1	n	n	n	n	n	n
COc1ccc2c3c(n(C)c2c1)[C@H](CO)N(C(=O)c1ccccn1)CC31CCN(C)CC1	x	x	n	x	x	x
O=S(=O)(Cc1ccccc1)NCC[C@@H]1CC[C@H](NS(=O)(=O)c2ccc(F)cc2)[C@@H](CO)O1	n	n	n	n	n	n
CCOC(=O)c1ccc2ncc(C(=O)OCC)c(NCCCN3CCOCC3)c2c1	n	x	x	x	x	x
Cc1cccc(C)c1OCc1nc2ccccc2[nH]1	x	n	n	n	43	n
